Converted amounts (≈) assume the structure as drawn. The source made the active and inactive calls. The rule behind the calls is not given here.
Experiments:
Cytochrome P450 3A4 = Cytochrome P450 3A4 (Homo sapiens, UniProt P08684); assay: Inhibition of CYP3A4 in human liver microsomes preincubated for 5 mins followed by NADPH addition measured after 5 mins by LC-MS/MS analysis; assay type: ADME
Salmonella typhimurium [1] = assay: Mutagenicity in Salmonella typhimurium TA100 in presence of rat liver S9 fraction assessed as increase in revertant colonies at 0.24 to 500 ug/well after 72 hrs by Ames test relative to control; assay type: toxicity; conditions: salmonella enterica subsp. enterica serovar typhimurium, s9, 72 h
Method in brief: (§1)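 Reverse mutation at histidine locus in S. typhimurium TA98 (frameshift) and TA100 (base-pair substitution), with and without S9; 0.24−500 μg/well; 37 ± 2 °C for 72 h, triplicates; DMSO vehicle; sodium azide, 2-nitrofluorene, 2-aminoanthracene positive controls; positive if revertants rise ≥2-fold over negative control dose-dependently.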

CYP2D6 = CYP2D6 (Homo sapiens, UniProt P10635); assay: Inhibition of CYP2D6 in human liver microsomes preincubated for 5 mins followed by NADPH addition at 10 uM measured after 10 mins by LC-MS/MS analysis relative to control; assay type: ADME
[2] = test system: Mycobacteroides abscessus; assay: Antibacterial activity against Addison's disease patient derived Mycobacterium abscessus subsp. massiliense isolate CIP108297 smooth variant after 3 to 5 days by two fold serial dilution method; assay type: functional
Method in brief: (§2)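 Broth microdilution in cation-adjusted Mueller−Hinton broth per CLSI; inoculum 5 × 10^6 CFU/mL of exponential-phase bacteria; two-fold serial dilutions, solvent-only wells as control; 30 °C for 3−5 days; MIC read visually and confirmed by absorbance at 560 nm; triplicate on three independent occasions.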

[3] = test system: Mycobacteroides abscessus; assay: Antibacterial activity against CF patient derived Mycobacterium abscessus subsp. abscessus smooth variant after 3 to 5 days by two fold serial dilution method; assay type: functional; method in brief: as §2
[4] = test system: Mycobacteroides abscessus; assay: Antibacterial activity against CF patient derived Mycobacterium abscessus subsp. massiliense isolate 122 smooth variant after 3 to 5 days by two fold serial dilution method; assay type: functional; method in brief: as §2
[5] = Permeability of the compound at 25 uM at pH 5 after 4 hrs by LC-MS based PAMPA; assay type: physicochemical; conditions: read-out: permeability
Method in brief: (§3)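 PAMPA: 25 μM compound in aqueous buffer at pH 7.4 or 5.0 (pH adjusted with NaOH) in donor plate, triplicate; acceptor membrane coated with GIT-0 lipid, acceptor sink buffer; 4 h at 25 ± 2 °C; donor and acceptor solutions analysed by LC-MS (UPLC).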

[6] = test system: Mycobacteroides abscessus; assay: Antibacterial activity against CF patient derived Mycobacterium abscessus subsp. massiliense isolate 212 smooth variant after 3 to 5 days by two fold serial dilution method; assay type: functional; method in brief: as §2
[7] = test system: Mycobacteroides abscessus; assay: Antibacterial activity against Mycobacterium abscessus CIP104536 smooth variant assessed as reduction in viable colony forming unit at […] after 4 days by time-kill assay; assay type: functional
Cytochrome P450 1A2 = biological target: T1, Cytochrome P450 1A2 (Homo sapiens, UniProt P05177); assay: Inhibition of CYP1A2 in human liver microsomes preincubated for 5 mins followed by NADPH addition measured after 10 mins by LC-MS/MS analysis; assay type: ADME
T1 sequence (P05177 whole entry): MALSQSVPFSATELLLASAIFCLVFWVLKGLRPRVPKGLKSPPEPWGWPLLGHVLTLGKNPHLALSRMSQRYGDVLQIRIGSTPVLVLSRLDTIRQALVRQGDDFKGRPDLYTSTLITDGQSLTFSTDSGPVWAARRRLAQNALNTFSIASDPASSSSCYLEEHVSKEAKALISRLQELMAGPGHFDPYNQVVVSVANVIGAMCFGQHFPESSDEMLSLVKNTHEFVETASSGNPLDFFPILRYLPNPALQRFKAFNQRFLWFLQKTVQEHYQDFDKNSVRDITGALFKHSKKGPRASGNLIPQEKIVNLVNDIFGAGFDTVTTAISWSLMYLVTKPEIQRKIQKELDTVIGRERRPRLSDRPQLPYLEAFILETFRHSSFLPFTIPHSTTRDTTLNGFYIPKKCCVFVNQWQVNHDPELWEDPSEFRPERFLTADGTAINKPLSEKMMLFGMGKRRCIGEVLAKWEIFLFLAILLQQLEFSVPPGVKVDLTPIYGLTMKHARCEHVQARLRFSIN

[8] = Antibacterial activity against Mycobacterium abscessus subsp. bolletii isolate CIP108541 smooth variant after 3 to 5 days by two fold serial dilution method; assay type: functional; conditions: Mycobacteroides abscessus; method in brief: as §2
Vero = assay: Cytotoxicity against African green monkey Vero cells; assay type: cell-based; conditions: Chlorocebus sabaeus
CYP2C9 = CYP2C9 (Homo sapiens, UniProt P11712); assay: Inhibition of CYP2C9 in human liver microsomes preincubated for 5 mins followed by NADPH addition at 10 uM measured after 10 mins by LC-MS/MS analysis relative to control; assay type: ADME
Salmonella typhimurium [9] = assay: Mutagenicity in Salmonella typhimurium TA98 in presence of rat liver S9 fraction assessed as increase in revertant colonies at 0.24 to 500 ug/well after 72 hrs by Ames test relative to control; assay type: toxicity; conditions: salmonella enterica subsp. enterica serovar typhimurium, s9, 72 h; method in brief: as §1
[10] = test system: Mycobacterium tuberculosis; assay: Inhibition of C-terminal His-tagged Mycobacterium tuberculosis Ag85C expressed in Escherichia coli C41 (DE3) at 2.5 to 50 uM after 1 hr by resorufin butyrate-based fluorescence assay
Method in brief: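 Purified Ag85C mycolyltransferase activity measured with the fluorescent probe resorufin butyrate; compounds tested at 2.5 to 50 μM.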

[11] = test system: Mycobacteroides abscessus; assay: Antibacterial activity against CF patient derived Mycobacterium abscessus subsp. massiliense isolate 185 smooth variant after 3 to 5 days by two fold serial dilution method; assay type: functional; method in brief: as §2
[12] = Antibacterial activity against CF patient derived Mycobacterium abscessus subsp. bolletii isolate 108 rough variant after 3 to 5 days by two fold serial dilution method; assay type: functional; conditions: Mycobacteroides abscessus; method in brief: as §2
[13] = test system: Mycobacteroides abscessus; assay: Antibacterial activity against Mycobacterium abscessus CIP_PIPD1 harboring MAB_4508 g925c/A309P mutant after 3 to 5 days by two fold serial dilution method; assay type: functional; method in brief: as §2
[14] = Antibacterial activity against non CF patient derived Mycobacterium abscessus subsp. bolletii isolate 19 rough variant after 3 to 5 days by two fold serial dilution method; assay type: functional; conditions: Mycobacteroides abscessus; method in brief: as §2
[15] = test system: Mycobacteroides abscessus; assay: Antibacterial activity against CF patient derived Mycobacterium abscessus subsp. massiliense isolate 140 smooth variant after 3 to 5 days by two fold serial dilution method; assay type: functional; method in brief: as §2
[16] = Permeability of the compound at 25 uM at pH 7.4 after 4 hrs by LC-MS based PAMPA; assay type: physicochemical; conditions: read-out: permeability; method in brief: as §3
[17] = test system: Mycobacteroides abscessus; assay: Antibacterial activity against CF patient derived Mycobacterium abscessus subsp. massiliense isolate 120 smooth variant after 3 to 5 days by two fold serial dilution method; assay type: functional; method in brief: as §2
[18] = Antibacterial activity against CF patient derived Mycobacterium abscessus subsp. bolletii isolate 116 smooth variant after 3 to 5 days by two fold serial dilution method; assay type: functional; conditions: Mycobacteroides abscessus; method in brief: as §2
Salmonella typhimurium [19] = assay: Mutagenicity in Salmonella typhimurium TA100 assessed as increase in revertant colonies at 0.24 to 500 ug/well after 72 hrs by Ames test relative to control; assay type: toxicity; conditions: salmonella enterica subsp. enterica serovar typhimurium; method in brief: as §1
[20] = test system: Mycobacteroides abscessus; assay: Inhibition of MmpL3 in Mycobacterium abscessus CIP104536 smooth variant assessed as increase in accumulation of trehalose monomycolate up to 6.2 ug/ml preincubated for 1 hr followed by [14C]acetic acid addition measured after 2 hrs by TLC based autoradiography analysis
Method in brief: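 Exponential cultures in 7H9 with OADC exposed to increasing drug concentrations for 1 h at 37 °C with agitation, then labelled with 1 μCi/mL [14C]acetate (56 mCi/mmol) for 2 h; apolar lipids (TMM, TDM) run on TLC in chloroform/methanol/water 40:8:1; MAME and arabinogalactan-bound mycolates in petroleum ether/acetone 95:5; autoradiography.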

Sequence of CYP2C9 (P11712 whole entry): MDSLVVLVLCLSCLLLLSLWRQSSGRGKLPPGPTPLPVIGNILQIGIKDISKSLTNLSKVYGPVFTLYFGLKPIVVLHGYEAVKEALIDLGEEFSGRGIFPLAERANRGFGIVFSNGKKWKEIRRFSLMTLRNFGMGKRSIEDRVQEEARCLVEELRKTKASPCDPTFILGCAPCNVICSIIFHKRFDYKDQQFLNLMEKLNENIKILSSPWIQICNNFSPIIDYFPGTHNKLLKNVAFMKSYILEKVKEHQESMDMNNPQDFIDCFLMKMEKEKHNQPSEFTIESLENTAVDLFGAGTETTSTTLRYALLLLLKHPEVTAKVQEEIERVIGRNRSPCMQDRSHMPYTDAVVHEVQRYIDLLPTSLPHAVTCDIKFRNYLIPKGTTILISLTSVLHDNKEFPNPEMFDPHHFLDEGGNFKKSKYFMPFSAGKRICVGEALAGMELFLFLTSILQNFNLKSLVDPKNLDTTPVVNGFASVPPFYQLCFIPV
Sequence of Cytochrome P450 3A4 (P08684 whole entry): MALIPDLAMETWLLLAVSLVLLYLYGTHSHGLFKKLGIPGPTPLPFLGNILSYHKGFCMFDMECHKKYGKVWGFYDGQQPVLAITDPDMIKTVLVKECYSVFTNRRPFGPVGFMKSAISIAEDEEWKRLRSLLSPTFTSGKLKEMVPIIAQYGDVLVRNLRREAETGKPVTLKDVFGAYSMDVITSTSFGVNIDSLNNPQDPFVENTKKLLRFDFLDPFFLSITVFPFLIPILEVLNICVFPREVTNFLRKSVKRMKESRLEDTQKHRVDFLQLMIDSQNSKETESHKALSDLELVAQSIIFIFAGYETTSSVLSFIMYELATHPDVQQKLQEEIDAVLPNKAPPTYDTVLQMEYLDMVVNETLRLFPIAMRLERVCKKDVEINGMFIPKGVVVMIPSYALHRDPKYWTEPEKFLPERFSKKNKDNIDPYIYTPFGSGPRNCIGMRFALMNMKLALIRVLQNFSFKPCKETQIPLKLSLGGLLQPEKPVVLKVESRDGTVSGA
Sequence of CYP2D6 (P10635 whole entry): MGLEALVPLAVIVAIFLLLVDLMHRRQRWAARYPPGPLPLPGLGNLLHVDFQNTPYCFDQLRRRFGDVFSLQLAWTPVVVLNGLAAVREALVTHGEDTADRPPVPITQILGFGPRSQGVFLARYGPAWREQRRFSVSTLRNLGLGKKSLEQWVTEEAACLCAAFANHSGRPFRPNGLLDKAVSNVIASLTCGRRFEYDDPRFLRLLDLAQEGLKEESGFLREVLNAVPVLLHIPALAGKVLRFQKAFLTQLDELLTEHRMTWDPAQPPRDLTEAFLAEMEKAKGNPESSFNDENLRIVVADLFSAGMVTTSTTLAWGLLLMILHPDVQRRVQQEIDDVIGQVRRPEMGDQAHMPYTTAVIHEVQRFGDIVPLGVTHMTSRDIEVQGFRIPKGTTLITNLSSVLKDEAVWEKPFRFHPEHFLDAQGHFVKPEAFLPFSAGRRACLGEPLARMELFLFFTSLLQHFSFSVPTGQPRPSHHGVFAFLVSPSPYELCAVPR

O=C(NC1CCCCCC1)c1cc2c(Cl)cc(Cl)cc2[nH]1
IC50 (Cytochrome P450 3A4): ≤ 20 µM
fold change (FC) (Salmonella typhimurium [1]): < 2
inhibition at 10 min, 10 µM (CYP2D6): 10%
MIC [2]: 0.125 µg/mL (≈ 0.384 µM)
MIC [3]: 0.125 µg/mL (≈ 0.384 µM)
MIC [4]: 0.125 µg/mL (≈ 0.384 µM)
Papp at 4 h, 25 µM [5]: 0.3 ×10⁻⁶ cm/s
MIC [6]: 0.125 µg/mL (≈ 0.384 µM)
Activity [7]: Active
IC50 (Cytochrome P450 1A2): ≤ 20 µM
MIC [8]: 0.125 µg/mL (≈ 0.384 µM)
IC50 (Vero): 8 to 16 µg/mL (≈ 24.6 to 49.2 µM)
inhibition at 10 min, 10 µM (CYP2C9): 6%
fold change (FC) (Salmonella typhimurium [9]): < 2
inhibition [10]: inactive
MIC [11]: 0.125 µg/mL (≈ 0.384 µM)
MIC [12]: 0.25 µg/mL (≈ 0.769 µM)
MIC [13]: 32 µg/mL (≈ 98.4 µM)
MIC [14]: 0.125 µg/mL (≈ 0.384 µM)
MIC [15]: 0.125 µg/mL (≈ 0.384 µM)
Papp at 4 h, 25 µM [16]: 0.2 ×10⁻⁶ cm/s
MIC [17]: 0.125 µg/mL (≈ 0.384 µM)
MIC [18]: 0.25 µg/mL (≈ 0.769 µM)
fold change (FC) (Salmonella typhimurium [19]): < 2
inhibition [20]: Active

From ChEMBL document CHEMBL4014347, “Targeting Mycolic Acid Transport by Indole-2-carboxamides for the Treatment of Mycobacterium abscessus Infections” (J Med Chem, 2017)
